In ChEMBL document CHEMBL1154831, “Synthesis, characterization and biological activity of some new 1,3,4-oxadiazole bearing 2-flouro-4-methoxy phenyl moiety” (2010):
In brackets after ≈: the same amount, converted by molar mass.

Key:
Type in all cases: functional
Staphylococcus aureus = experiment: Antimicrobial activity against Staphylococcus aureus after 16 to 18 hrs by serial dilution method
Summary of the method: (§1)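 Serial dilutions of each compound, each inoculated with one standard drop of the prepared test culture. Incubation was 16–18 h at 37 °C. MIC was read as the highest dilution giving clear fluid with no turbidity.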

Bacillus subtilis = experiment: Antimicrobial activity against Bacillus subtilis after 16 to 18 hrs by serial dilution method; summary of the method: as §1
Escherichia coli = experiment: Antimicrobial activity against Escherichia coli after 16 to 18 hrs by serial dilution method; summary of the method: as §1
Pseudomonas aeruginosa = experiment: Antimicrobial activity against Pseudomonas aeruginosa after 16 to 18 hrs by serial dilution method; summary of the method: as §1
Candida albicans = experiment: Antimicrobial activity against Candida albicans after 16 to 18 hrs by serial dilution method; summary of the method: as §1

SMILES	MIC (Staphylococcus aureus) [µg/mL]	MIC (Bacillus subtilis) [µg/mL]	MIC (Escherichia coli) [µg/mL]	MIC (Pseudomonas aeruginosa) [µg/mL]	MIC (Candida albicans) [µg/mL]
NC(=O)N/N=C/c1ccc([N+](=O)[O-])o1 [NITROFURAZONE]	12.5 (≈ 63.1 µM)	12.5 (≈ 63.1 µM)	6 (≈ 30.3 µM)	12.5 (≈ 63.1 µM)	
COc1ccc(-c2nnc(-c3cccc(Br)c3C)o2)c(F)c1	6 (≈ 16.5 µM)	6 (≈ 16.5 µM)	3 (≈ 8.26 µM)	3 (≈ 8.26 µM)	6 (≈ 16.5 µM)
COc1ccc(-c2nnc(-c3cnc4ccccc4c3)o2)c(F)c1	6 (≈ 18.7 µM)	6 (≈ 18.7 µM)	6 (≈ 18.7 µM)	6 (≈ 18.7 µM)	6 (≈ 18.7 µM)
COc1ccc(-c2nnc(-c3ccc(Cl)nc3)o2)c(F)c1	12.5 (≈ 40.9 µM)	6 (≈ 19.6 µM)	6 (≈ 19.6 µM)	12.5 (≈ 40.9 µM)	6 (≈ 19.6 µM)
COc1ccc(-c2nnc(-c3cc(C)on3)o2)c(F)c1	12.5 (≈ 45.4 µM)	12.5 (≈ 45.4 µM)	6 (≈ 21.8 µM)	6 (≈ 21.8 µM)	3 (≈ 10.9 µM)
COc1ccc(-c2nnc(-c3cccc(C#N)c3)o2)c(F)c1	6 (≈ 20.3 µM)	6 (≈ 20.3 µM)	6 (≈ 20.3 µM)	6 (≈ 20.3 µM)	6 (≈ 20.3 µM)
COc1ccc(-c2nnc(-c3cc(F)cc(F)c3)o2)c(F)c1	6 (≈ 19.6 µM)	6 (≈ 19.6 µM)	6 (≈ 19.6 µM)	6 (≈ 19.6 µM)	6 (≈ 19.6 µM)
COc1ccc(-c2nnc(-c3ccc([N+](=O)[O-])c(F)c3)o2)c(F)c1	6 (≈ 18 µM)	6 (≈ 18 µM)	6 (≈ 18 µM)	6 (≈ 18 µM)	6 (≈ 18 µM)
COc1ccc(-c2nnc(-c3ccc(F)c(F)c3F)o2)c(F)c1	6 (≈ 18.5 µM)	6 (≈ 18.5 µM)	3 (≈ 9.25 µM)	3 (≈ 9.25 µM)	6 (≈ 18.5 µM)
COc1ccc(-c2nnc(-c3cccc(C)c3C)o2)c(F)c1	6 (≈ 20.1 µM)	6 (≈ 20.1 µM)	6 (≈ 20.1 µM)	12.5 (≈ 41.9 µM)	6 (≈ 20.1 µM)
COc1ccc(-c2nnc(-c3c([N+](=O)[O-])ccc(F)c3F)o2)c(F)c1	6 (≈ 17.1 µM)	6 (≈ 17.1 µM)	12.5 (≈ 35.6 µM)	6 (≈ 17.1 µM)	6 (≈ 17.1 µM)
COc1ccc(-c2nnc(-c3cc(Cl)ccc3Br)o2)c(F)c1	6 (≈ 15.6 µM)	6 (≈ 15.6 µM)	6 (≈ 15.6 µM)	6 (≈ 15.6 µM)	3 (≈ 7.82 µM)
COc1ccc(-c2nnc(-c3ccccc3C(F)(F)F)o2)c(F)c1	6 (≈ 17.7 µM)	6 (≈ 17.7 µM)	6 (≈ 17.7 µM)	6 (≈ 17.7 µM)	6 (≈ 17.7 µM)
COc1ccc(-c2nnc(-c3ccc(F)cc3)o2)c(F)c1	6 (≈ 20.8 µM)	6 (≈ 20.8 µM)	12.5 (≈ 43.4 µM)	6 (≈ 20.8 µM)	6 (≈ 20.8 µM)
OC(Cn1cncn1)(Cn1cncn1)c1ccc(F)cc1F [FLUCONAZOLE]					6 (≈ 19.6 µM)
